Reference: ChEMBL document CHEMBL4725282, “Discovery of a Conformationally Constrained Oxazolidinone with Improved Safety and Efficacy Profiles for the Treatment of Multidrug-Resistant Tuberculosis” (J Med Chem, 2020)

Assays:
[1] = Genotoxicity in CHO-WBL cells assessed as chromosome aberration at 90 to 397.1 ug/ml measured after 20 hrs in absence of S9 fraction by Giemsa staining based; type: toxicity, cell-based, Cricetulus griseus; settings: chinese hamster, dose 90-397.1 µg/ml
Method in brief: (§1)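 CHO-WBL cells in McCoy's 5A with 10% FBS, seeded 20-24 h before treatment. Compound in DMSO, with or without serum-free S-9 mix. Treatment either 3 h, then HBSS wash and 17 h further culture, or 20 h; harvest at 20 h from treatment start. Colcemid 0.1 μg/mL for the final 2 h, hypotonic KCl, methanol:acetic acid fixation, Giemsa stain. 300 metaphases per concentration (150 per duplicate flask) scored.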

[2] = Genotoxicity in CHO-WBL cells assessed as chromosome aberration at 90 to 397.1 ug/ml measured after 20 hrs in presence of S9 fraction by Giemsa staining based; type: toxicity, subcellular, Cricetulus griseus; settings: chinese hamster, s9, 20 h, dose 90-397.1 µg/ml; method in brief: as §1
[3] = Toxicity in female Sprague-Dawley rat assessed as change in red blood cell count at 150 mg/kg/day, po administered for 4 weeks followed by 2 week recovery period (Rvb =7.32 +/- 0.20 10^12/L); type: organism-based; settings: in vivo, 672 h
[4] = Genotoxicity in CHO-WBL cells assessed as chromosome aberration at 20 to 150 ug/ml measured after 20 hrs in presence of S9 fraction by Giemsa staining based; type: toxicity, subcellular, Cricetulus griseus; settings: chinese hamster, s9, 20 h, dose 20-150 µg/ml; method in brief: as §1
[5] = Toxicity in female Sprague-Dawley rat assessed as change in mean corpuscular hemoglobin at 450 mg/kg/day, po administered for 4 weeks followed by 2 week recovery period (Rvb =18.5 +/- 0.6 pg); type: organism-based; settings: in vivo, 672 h
[6] = Toxicity in female Sprague-Dawley rat assessed as change in red blood cell count at 50 mg/kg/day, po administered for 4 weeks followed by 2 week recovery period (Rvb =7.32 +/- 0.20 10^12/L); type: organism-based; settings: in vivo, 672 h
[7] = Genotoxicity in CHO-WBL cells assessed as chromosome aberration at 20 to 150 ug/ml incubated for 3 hrs followed by compound washout and measured after 17 hrs in absence of S9 fraction by Giemsa staining based; type: toxicity, cell-based, Cricetulus griseus; settings: chinese hamster, dose 20-150 µg/ml; method in brief: as §1
[8] = Toxicity in female Sprague-Dawley rat assessed as change in red blood cell count at 450 mg/kg/day, po administered for 4 weeks followed by 2 week recovery period (Rvb =7.32 +/- 0.20 10^12/L); type: organism-based; settings: in vivo, 672 h
[9] = Toxicity in male Sprague-Dawley rat assessed as effect on food consumption at 50 to 450 mg/kg/day, po administered for 4 weeks followed by 2 week recovery period measured at 1 week interval; type: organism-based; settings: in vivo, 672 h, dose 50-450 mg/kg/day
[10] = Toxicity in female Sprague-Dawley rat assessed as change in white blood cell count at 150 mg/kg/day, po administered for 4 weeks followed by 2 week recovery period (Rvb =3.61 +/- 0.75 10^9/L); type: organism-based; settings: in vivo, 672 h
[11] = Genotoxicity in CHO-WBL cells assessed as chromosome aberration at 20 to 150 ug/ml incubated for 3 hrs followed by compound washout and measured after 17 hrs in presence of S9 fraction by Giemsa staining based; type: toxicity, subcellular, Cricetulus griseus; settings: chinese hamster, s9, 3 h, dose 20-150 µg/ml; method in brief: as §1
Cytochrome P450 2C19 = Cytochrome P450 2C19 (Homo sapiens, UniProt P33261); assay: Inhibition of CYP2C19 in human liver microsomes after 20 mins by LC-MS/MS analysis; type: ADME
Method in brief: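 Human liver microsomes (0.2 mg/mL) in phosphate buffer, 20 min incubation with compound at 0.1-50 μM alongside isoform-specific substrates and a positive control. Substrate remaining monitored by LC-MS/MS at each concentration; IC50 derived.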

[12] = Toxicity in female Sprague-Dawley rat assessed as changes in neuropsychic symptoms at 50 to 450 mg/kg/day, po administered for 4 weeks measured during last 24 hrs of treatment period; type: organism-based; settings: in vivo, 672 h, dose 50-450 mg/kg/day
Method in brief: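 SD rats, 6-7 weeks old (96 in total), split into vehicle, 50, 150 and 450 mg/kg/day groups of 12 females and 12 males each, given oral doses once daily for 4 weeks, then 2 weeks of recovery. Mortality, body weight, food intake, eyes, urine and neuropsychic signs were observed. Organ and bone marrow histopathology was done on 8 rats per sex per group after the last dose and on the remaining 4 per sex after 14 days of recovery.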

[13] = Half life in human hepatocytes at 2 uM by LC-MS/MS analysis; type: ADME, cell-based, Hepatocyte
Method in brief: (§2)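 Hepatocytes (male CD-1 mouse, male SD rat, male beagle dog, male cynomolgus monkey, pooled human), final 1 μM compound and 1 million cells/mL, made by mixing 2 μM compound with 2 million cells/mL. Incubated at 37 °C in a CO2 incubator; sampled at 0, 15, 30, 60, 90 and 120 min. Quenched with methanol/ACN containing 0.1% formic acid. Parent remaining measured by LC-MS/MS.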

[14] = Half life in CD-1 mouse hepatocytes at 2 uM by LC-MS/MS analysis; type: ADME, cell-based, Hepatocyte; method in brief: as §2
[15] = Toxicity in male Sprague-Dawley rat assessed as change in platelet count at 150 mg/kg/day, po administered for 4 weeks followed by 2 week recovery period (Rvb =1077 +/- 117 10^9/L); type: organism-based; settings: in vivo, 672 h
[16] = Toxicity in female Sprague-Dawley rat assessed as change in hemoglobin count at 50 mg/kg/day, po administered for 4 weeks followed by 2 week recovery period (Rvb =136 +/- 7 g/L); type: organism-based; settings: in vivo, 672 h
[17] = Toxicity in male Sprague-Dawley rat assessed as change in hemoglobin count at 50 mg/kg/day, po administered for 4 weeks followed by 2 week recovery period (Rvb =144 +/- 5 g/L); type: organism-based; settings: in vivo, 672 h
[18] = Toxicity in male Sprague-Dawley rat assessed as ophthalmic changes at 50 to 450 mg/kg/day, po administered for 4 weeks measured within 7 days of post last dose; type: organism-based; settings: in vivo, 672 h, dose 50-450 mg/kg/day
[19] = Toxicity in Mycobacterium tuberculosis H37Rv infected Balb/c mouse assessed as change in body weight at 100 mg/kg/day, po administered via gavage 5 times per week for 3 weeks starting from 10 days post-infection (reference value: 21.29 +/- 0.84 g); type: organism-based; settings: in vivo, 504 h, time 21 day
[20] = Toxicity in male Sprague-Dawley rat assessed as change in lymphocyte level at 150 mg/kg/day, po administered for 4 weeks followed by 2 week recovery period (Rvb =77.4 +/- 3.7 %); type: organism-based; settings: in vivo, 672 h
[21] = Toxicity in female Sprague-Dawley rat assessed as change in mean platelet volume at 50 mg/kg/day, po administered for 4 weeks followed by 2 week recovery period (Rvb =7.1 +/- 0.5 fL); type: organism-based; settings: in vivo, 672 h
[22] = Toxicity in female Sprague-Dawley rat assessed as change in hematocrit level at 150 mg/kg/day, po administered for 4 weeks followed by 2 week recovery period (Rvb =41.1 +/- 1.4 %); type: organism-based; settings: in vivo, 672 h
[23] = Toxicity in male Sprague-Dawley rat assessed as change in neutrophil level at 50 mg/kg/day, po administered for 4 weeks followed by 2 week recovery period (Rvb =15.9 +/- 3.4 %); type: organism-based; settings: in vivo, 672 h
[24] = Toxicity in male Sprague-Dawley rat assessed as change in lymphocyte level at 50 mg/kg/day, po administered for 4 weeks followed by 2 week recovery period (Rvb =77.4 +/- 3.7 %); type: organism-based; settings: in vivo, 672 h

Chain of Cytochrome P450 2C19 (P33261 whole entry, canonical isoform): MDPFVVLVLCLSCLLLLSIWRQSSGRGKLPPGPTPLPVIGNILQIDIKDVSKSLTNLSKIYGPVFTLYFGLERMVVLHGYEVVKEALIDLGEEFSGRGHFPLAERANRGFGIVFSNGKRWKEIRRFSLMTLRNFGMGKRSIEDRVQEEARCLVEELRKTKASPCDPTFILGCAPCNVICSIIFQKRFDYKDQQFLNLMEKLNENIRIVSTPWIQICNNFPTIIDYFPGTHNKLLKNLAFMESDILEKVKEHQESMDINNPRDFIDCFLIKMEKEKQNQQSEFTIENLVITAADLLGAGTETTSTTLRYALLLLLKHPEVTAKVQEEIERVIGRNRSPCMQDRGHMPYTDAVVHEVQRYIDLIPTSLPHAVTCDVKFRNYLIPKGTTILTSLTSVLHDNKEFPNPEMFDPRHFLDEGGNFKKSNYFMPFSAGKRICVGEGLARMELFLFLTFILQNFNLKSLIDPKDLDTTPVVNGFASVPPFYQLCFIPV

CC(=O)NC[C@@H]1OC(=O)N2c3cc(F)c(N4CC[S+]([O-])CC4)cc3OC[C@@H]12
Activity [1]: Non-Toxic
Activity [2]: Non-Toxic

CC(=O)NC[C@@H]1OC(=O)N2c3cc(F)c(N4CCSCC4)cc3OC[C@@H]12
Activity [3]: 6.61 10^12/L
Activity [4]: Non-Toxic
Activity [5]: 18.7 pg
Activity [6]: 6.85 10^12/L
Activity [7]: Non-Toxic
Activity [8]: 6.53 10^12/L
Activity [9]: Non-Toxic
Activity [10]: 3.04 10^9/L
Activity [11]: Non-Toxic
IC50 (Cytochrome P450 2C19): 48.2 µM
Activity [12]: Non-Toxic
half-life at 2 µM [13]: > 8.33 h
half-life at 2 µM [14]: 1.27 h
Activity [15]: 998 10^9/L
Activity [16]: 126 g/L
Activity [17]: 136 g/L
Activity [18]: Non-Toxic
Activity [19]: 21.25 g
Activity [20]: 77.3%
Activity [21]: 7.1 fL
Activity [22]: 37.4%
Activity [23]: 13%
Activity [24]: 82%
